In ChEMBL document CHEMBL2390952, “Novel triazolo-pyrrolopyridines as inhibitors of Janus kinase 1” (Bioorg Med Chem Lett, 2013):

Columns and labels:
Homo sapiens [1] = organism: Homo sapiens; experiment: Selectivity ratio of Ki for JAK2 (unknown origin) to Ki for JAK1 (unknown origin)
Outline: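 Biochemical JAK enzyme assay giving Ki, reported as the arithmetic mean of at least three separate determinations. Selectivity is taken as JAK2 Ki divided by JAK1 Ki.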

[2] = Half life in human liver microsomes; assay type: ADME, Microsome
Outline: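 Half-life measured by incubation with in vitro preparations of human liver microsomes.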

[3] = Lipophilicity, log D of the compound at pH 7.2; assay type: physicochemical; settings: buffer
Outline: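 Log D determined experimentally at pH 7.2.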

[4] = target: Tyrosine-protein kinase JAK2 (Homo sapiens, UniProt O60674); experiment: Inhibition of JAK2 (unknown origin)
Sequence of Tyrosine-protein kinase JAK2 (O60674 whole entry): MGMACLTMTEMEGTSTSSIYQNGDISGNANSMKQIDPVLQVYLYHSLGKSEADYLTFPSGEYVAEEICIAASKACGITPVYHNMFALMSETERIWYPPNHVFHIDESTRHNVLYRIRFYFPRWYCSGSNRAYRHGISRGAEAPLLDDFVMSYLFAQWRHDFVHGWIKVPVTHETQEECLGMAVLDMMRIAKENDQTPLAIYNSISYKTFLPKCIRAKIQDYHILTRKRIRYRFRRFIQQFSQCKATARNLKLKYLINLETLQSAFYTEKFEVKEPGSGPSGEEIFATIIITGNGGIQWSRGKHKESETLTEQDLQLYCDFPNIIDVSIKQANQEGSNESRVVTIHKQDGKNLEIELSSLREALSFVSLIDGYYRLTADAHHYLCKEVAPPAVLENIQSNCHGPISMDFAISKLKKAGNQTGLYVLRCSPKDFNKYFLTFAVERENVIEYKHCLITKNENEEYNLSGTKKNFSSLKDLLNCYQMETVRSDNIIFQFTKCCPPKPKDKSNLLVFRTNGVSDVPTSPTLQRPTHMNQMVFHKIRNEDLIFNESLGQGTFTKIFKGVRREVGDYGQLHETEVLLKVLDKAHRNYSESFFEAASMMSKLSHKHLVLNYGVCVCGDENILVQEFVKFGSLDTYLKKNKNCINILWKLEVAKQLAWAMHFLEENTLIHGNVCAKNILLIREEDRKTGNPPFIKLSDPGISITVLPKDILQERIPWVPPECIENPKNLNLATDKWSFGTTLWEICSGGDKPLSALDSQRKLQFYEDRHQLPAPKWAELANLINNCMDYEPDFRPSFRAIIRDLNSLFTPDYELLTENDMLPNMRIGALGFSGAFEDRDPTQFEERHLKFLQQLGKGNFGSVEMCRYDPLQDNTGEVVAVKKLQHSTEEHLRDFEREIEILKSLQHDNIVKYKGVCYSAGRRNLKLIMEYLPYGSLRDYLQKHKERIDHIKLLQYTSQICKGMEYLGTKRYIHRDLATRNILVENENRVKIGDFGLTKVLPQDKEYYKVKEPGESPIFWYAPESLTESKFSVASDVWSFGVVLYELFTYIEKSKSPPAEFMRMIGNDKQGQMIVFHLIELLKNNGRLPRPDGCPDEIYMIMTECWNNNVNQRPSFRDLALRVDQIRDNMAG

[5] = target: T1, Tyrosine-protein kinase JAK1 (Homo sapiens, UniProt P23458); experiment: Inhibition of JAK1 (unknown origin)
T1 sequence (P23458 whole entry): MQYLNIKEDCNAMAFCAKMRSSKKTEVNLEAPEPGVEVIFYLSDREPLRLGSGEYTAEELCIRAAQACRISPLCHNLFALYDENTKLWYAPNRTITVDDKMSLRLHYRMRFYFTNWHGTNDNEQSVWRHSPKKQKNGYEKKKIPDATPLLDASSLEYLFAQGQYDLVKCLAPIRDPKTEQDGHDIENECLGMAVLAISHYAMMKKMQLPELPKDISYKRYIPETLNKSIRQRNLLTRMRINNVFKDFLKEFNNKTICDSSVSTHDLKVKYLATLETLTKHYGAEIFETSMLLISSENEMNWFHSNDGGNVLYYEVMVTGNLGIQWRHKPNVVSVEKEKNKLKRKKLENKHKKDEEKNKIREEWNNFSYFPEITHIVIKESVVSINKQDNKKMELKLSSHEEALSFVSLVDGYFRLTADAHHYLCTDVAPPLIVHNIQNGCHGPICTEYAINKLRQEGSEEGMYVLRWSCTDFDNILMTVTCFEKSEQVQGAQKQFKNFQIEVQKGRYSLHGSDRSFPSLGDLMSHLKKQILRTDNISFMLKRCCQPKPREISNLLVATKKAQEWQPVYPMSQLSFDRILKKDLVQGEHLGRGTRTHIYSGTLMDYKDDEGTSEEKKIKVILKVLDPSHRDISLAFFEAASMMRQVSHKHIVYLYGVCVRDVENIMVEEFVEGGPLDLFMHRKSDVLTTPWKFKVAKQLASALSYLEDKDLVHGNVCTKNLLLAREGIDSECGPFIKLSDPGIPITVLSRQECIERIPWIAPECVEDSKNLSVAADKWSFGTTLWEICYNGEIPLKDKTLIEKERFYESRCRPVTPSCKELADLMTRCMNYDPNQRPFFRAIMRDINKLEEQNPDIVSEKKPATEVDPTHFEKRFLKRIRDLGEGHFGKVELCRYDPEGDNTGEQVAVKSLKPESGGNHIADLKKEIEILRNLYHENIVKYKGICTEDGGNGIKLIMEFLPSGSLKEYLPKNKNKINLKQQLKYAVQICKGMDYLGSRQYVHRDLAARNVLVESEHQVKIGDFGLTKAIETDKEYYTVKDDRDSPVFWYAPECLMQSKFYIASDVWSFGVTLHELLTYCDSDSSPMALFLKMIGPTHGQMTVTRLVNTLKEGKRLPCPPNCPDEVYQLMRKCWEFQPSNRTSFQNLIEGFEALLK

[6] = target: T2, Serine/threonine-protein kinase D1 (Homo sapiens) (UniProt Q15139); experiment: Inhibition of protein kinase D1 (unknown origin) relative to control; settings: concentration not given here
T2 sequence (whole entry): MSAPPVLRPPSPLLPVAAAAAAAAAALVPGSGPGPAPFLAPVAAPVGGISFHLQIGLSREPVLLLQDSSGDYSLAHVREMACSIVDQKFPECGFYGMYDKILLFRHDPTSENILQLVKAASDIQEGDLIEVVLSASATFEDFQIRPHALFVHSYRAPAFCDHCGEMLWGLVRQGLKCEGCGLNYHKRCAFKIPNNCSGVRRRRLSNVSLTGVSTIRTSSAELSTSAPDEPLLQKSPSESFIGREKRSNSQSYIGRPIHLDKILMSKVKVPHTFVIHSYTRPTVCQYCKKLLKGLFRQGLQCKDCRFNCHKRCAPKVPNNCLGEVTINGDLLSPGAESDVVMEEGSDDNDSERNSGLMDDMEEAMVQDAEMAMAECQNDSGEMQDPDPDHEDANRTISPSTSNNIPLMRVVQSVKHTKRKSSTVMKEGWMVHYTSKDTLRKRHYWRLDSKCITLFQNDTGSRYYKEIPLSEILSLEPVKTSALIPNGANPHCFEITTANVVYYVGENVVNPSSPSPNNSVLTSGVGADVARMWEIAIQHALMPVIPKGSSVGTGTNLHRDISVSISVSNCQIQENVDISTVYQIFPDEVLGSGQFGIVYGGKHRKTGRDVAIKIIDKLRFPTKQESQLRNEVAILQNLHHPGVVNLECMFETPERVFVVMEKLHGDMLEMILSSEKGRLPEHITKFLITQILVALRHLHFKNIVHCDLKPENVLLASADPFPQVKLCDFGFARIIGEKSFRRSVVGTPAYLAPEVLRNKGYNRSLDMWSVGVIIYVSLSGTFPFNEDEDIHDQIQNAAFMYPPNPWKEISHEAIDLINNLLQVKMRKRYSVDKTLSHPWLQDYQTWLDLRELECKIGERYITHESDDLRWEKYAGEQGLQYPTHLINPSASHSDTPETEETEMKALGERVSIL
Outline: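 Kinase selectivity panel of 50 non-JAK kinases. […] Percent inhibition scored, and enzymes inhibited by more than 40% were counted.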

[7] = target: T3, Tyrosine-protein kinase JAK3 (Homo sapiens, UniProt P52333); experiment: Inhibition of JAK3 (unknown origin)
T3 sequence (P52333 whole entry): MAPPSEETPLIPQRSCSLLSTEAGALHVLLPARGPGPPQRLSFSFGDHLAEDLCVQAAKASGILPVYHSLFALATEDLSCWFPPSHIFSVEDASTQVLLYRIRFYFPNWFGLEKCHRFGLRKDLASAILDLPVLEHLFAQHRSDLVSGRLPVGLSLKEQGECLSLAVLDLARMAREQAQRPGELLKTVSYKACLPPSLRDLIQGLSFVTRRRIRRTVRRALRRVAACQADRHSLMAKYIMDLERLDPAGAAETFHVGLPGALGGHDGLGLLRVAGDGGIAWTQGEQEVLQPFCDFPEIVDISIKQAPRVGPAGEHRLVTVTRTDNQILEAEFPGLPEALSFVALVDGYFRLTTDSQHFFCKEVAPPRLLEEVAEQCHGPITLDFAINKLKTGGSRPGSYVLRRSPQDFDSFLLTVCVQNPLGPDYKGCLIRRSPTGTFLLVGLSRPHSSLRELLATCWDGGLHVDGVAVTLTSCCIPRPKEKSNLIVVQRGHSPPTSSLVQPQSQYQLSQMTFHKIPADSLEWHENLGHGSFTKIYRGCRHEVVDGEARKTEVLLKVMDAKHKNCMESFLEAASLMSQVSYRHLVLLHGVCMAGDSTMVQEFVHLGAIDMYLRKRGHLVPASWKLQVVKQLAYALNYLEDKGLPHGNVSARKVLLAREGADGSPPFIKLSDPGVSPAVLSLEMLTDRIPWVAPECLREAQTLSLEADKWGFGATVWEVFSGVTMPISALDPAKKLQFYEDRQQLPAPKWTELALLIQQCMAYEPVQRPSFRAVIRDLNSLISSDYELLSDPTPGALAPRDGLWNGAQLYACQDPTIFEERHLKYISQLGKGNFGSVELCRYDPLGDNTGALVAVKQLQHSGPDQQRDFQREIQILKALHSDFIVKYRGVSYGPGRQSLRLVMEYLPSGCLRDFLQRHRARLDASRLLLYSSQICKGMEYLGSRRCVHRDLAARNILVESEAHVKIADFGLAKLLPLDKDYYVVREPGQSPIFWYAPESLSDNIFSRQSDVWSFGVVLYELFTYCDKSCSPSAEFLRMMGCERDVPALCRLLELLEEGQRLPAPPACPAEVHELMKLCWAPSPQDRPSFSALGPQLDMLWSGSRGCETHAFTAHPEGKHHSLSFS

[8] = AUC in Sprague-Dawley rat at 5 mg/kg, po; assay type: ADME, organism-based; design: dose 5 mg/kg, route oral; settings: plasma
Outline: (§1)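 Rat pharmacokinetics given as mean profiles from three animals. Values normalized to 1 mg/kg iv and 5 mg/kg po. Clearance is plasma clearance after iv dosing.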

[9] = Clearance in Sprague-Dawley rat at 1 mg/kg, iv; assay type: ADME, organism-based; design: dose 1 mg/kg, route intravenous; settings: in vivo; outline: as §1
[10] = Cmax in Sprague-Dawley rat at 5 mg/kg, po; assay type: ADME, organism-based; design: dose 5 mg/kg, route oral; settings: in vivo; outline: as §1
[11] = Oral bioavailability in Sprague-Dawley rat at 5 mg/kg; assay type: ADME, organism-based; settings: in vivo; outline: as §1
[12] = Apparent permeability from apical to basolateral side in MDCK cells; assay type: ADME, cell-based, Canis lupus familiaris; settings: dog
Outline: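 MDCK cells grown in transwell culture. Apparent permeability measured in the apical-to-basolateral direction and reported as the arithmetic mean of at least two separate determinations.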

TF-1 = experiment: Selectivity ratio of EC50 for JAK2-mediated STAT5 phosphorylation in EPO-induced human TF1 cells to EC50 for JAK1-mediated STAT3 phosphorylation in IL6-induced human TF1 cells; assay type: cell-based
[13] = target: T1, Tyrosine-protein kinase JAK1; experiment: Inhibition of JAK1-mediated STAT3 phosphorylation in IL6-induced human TF1 cells; assay type: cell-based, TF-1
Homo sapiens [14] = organism: Homo sapiens; experiment: Selectivity ratio of Ki for TYK2 (unknown origin) to Ki for JAK1 (unknown origin)
[15] = target: Non-receptor tyrosine-protein kinase TYK2 (Homo sapiens, UniProt P29597); experiment: Inhibition of TYK2 (unknown origin)
Sequence of Non-receptor tyrosine-protein kinase TYK2 (P29597 whole entry): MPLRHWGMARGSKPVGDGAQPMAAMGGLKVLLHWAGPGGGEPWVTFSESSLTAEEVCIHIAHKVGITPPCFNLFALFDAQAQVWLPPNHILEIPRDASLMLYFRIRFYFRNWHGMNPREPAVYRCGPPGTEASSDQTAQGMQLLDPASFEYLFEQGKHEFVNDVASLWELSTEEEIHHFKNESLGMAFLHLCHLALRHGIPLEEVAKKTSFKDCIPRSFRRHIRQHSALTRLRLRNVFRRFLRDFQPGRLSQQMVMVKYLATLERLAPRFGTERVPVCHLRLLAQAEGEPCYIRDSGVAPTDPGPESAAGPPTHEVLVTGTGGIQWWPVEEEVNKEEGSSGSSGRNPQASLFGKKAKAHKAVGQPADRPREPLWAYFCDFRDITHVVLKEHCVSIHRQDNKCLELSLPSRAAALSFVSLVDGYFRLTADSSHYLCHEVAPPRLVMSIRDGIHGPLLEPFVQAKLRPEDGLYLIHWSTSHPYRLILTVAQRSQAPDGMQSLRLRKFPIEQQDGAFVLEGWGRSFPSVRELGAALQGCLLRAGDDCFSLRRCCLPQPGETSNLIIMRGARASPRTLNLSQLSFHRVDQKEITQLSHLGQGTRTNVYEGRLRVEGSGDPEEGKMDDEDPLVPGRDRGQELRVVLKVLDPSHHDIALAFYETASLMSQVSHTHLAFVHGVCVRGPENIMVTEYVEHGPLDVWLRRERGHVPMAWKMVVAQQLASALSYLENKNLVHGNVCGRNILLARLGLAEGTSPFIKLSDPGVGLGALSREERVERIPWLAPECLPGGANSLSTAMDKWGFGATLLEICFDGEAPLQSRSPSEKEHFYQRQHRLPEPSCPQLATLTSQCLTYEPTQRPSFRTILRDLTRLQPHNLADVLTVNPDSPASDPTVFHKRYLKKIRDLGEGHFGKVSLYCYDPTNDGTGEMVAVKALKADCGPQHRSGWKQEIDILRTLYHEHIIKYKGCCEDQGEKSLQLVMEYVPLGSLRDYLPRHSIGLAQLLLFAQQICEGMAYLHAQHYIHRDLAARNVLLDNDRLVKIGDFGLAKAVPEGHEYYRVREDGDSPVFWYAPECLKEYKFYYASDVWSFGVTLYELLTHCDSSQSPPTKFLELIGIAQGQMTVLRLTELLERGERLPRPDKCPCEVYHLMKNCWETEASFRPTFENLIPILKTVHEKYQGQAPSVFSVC

Homo sapiens [16] = organism: Homo sapiens; experiment: Selectivity ratio of Ki for JAK3 (unknown origin) to Ki for JAK1 (unknown origin)
[17] = Dissociation constant, pKa of the compound; assay type: physicochemical

SMILES	Ratio Ki (Homo sapiens [1])	half-life [2]	logD [3]	Ki [4]	Ki [5]	inhibition [6]	Ki [7]	AUC [8]	clearance [9]	Cmax [10]	bioavailability [11]	Papp A→B [12]	Ratio EC50 (TF-1)	EC50 [13]	Ratio Ki (Homo sapiens [14])	Ki [15]	Ratio Ki (Homo sapiens [16])	pKa [17]
CC(C)(C)OC(=O)N[C@H]1CC[C@H](n2nnc3cnc4[nH]ccc4c32)CC1	3.3	1 h	3.58	401 nM	120 nM													
c1cc2c(ncc3nnn(C4CCNCC4)c32)[nH]1	3.2		-0.35	669 nM	210 nM													
N#CCCN[C@H]1CC[C@H](n2nnc3cnc4[nH]ccc4c32)CC1		2.3 h	1.05			44%	122 nM	1.4 µM·h	88 mL/min/kg	900 nM	44%	7.2 ×10⁻⁶ cm/s						
COC(=O)N[C@H]1CC[C@H](n2nnc3cnc4[nH]ccc4c32)CC1	2.3	4.8 h	2.08	27 nM	12 nM								4	433 nM				
c1cc2c(ncc3nnn(CC4CCNCC4)c32)[nH]1	1.7	1.3 h		1230 nM	745 nM													
CC1(n2nnc3cnc4[nH]ccc4c32)CCN(S(C)(=O)=O)CC1	6.7	32 h	1.5	53 nM	7.9 nM		369 nM	1 µM·h	211 mL/min/kg	700 nM	82%	14 ×10⁻⁶ cm/s	15	220 nM	> 10	234 nM	> 10	
CS(=O)(=O)N1CCC(n2nnc3cnc4[nH]ccc4c32)CC1	1.9	1.7 h	1.05	12 nM	6.2 nM			18 µM·h	16 mL/min/kg	4600 nM	> 100%	13 ×10⁻⁶ cm/s	4.8	249 nM				
F[C@@H]1CNCC[C@H]1n1nnc2cnc3[nH]ccc3c21 (racemic)	2.7	15 h	0.77	57 nM	21 nM													
O[C@H]1CC[C@H](n2nnc3cnc4[nH]ccc4c32)CC1		1.2 h	1.76															
c1ccc(CN2CCC(n3nnc4cnc5[nH]ccc5c43)CC2)cc1	2	0.5 h		15 nM	8.5 nM								3.4	121 nM				
c1ccc(CN2CCC[C@@H](n3nnc4cnc5[nH]ccc5c43)C2)cc1	1.6	0.2 h			25 nM													
c1cncc(CN2CCC(n3nnc4cnc5[nH]ccc5c43)CC2)c1	1.7	0.7 h	2.03	28 nM	16 nM								2.7	414 nM				
N#CCC(=O)N1CCC[C@@H](n2nnc3cnc4[nH]ccc4c32)C1			0.6	3.8 nM			24 nM	1 µM·h	110 mL/min/kg	400 nM	41%	3.7 ×10⁻⁶ cm/s	6.8	114 nM	> 10	20 nM	> 10	1.96
CC(C)CC(=O)N[C@H]1CC[C@H](n2nnc3cnc4[nH]ccc4c32)CC1	3.6	3.7 h	2.7	17 nM	4.7 nM								5	350 nM				
CC(C)(C)OC(=O)N[C@@H]1CC[C@@H](n2nnc3cnc4[nH]ccc4c32)C1	4.2	0.9 h	3.53	10 nM	2.4 nM								4.3	127 nM				
F[C@H]1CNCC[C@H]1n1nnc2cnc3[nH]ccc3c21 (racemic)	2.3		0.27	446 nM	198 nM													
CN1CCC[C@H]1C(=O)N1CCC(n2nnc3cnc4[nH]ccc4c32)CC1	5.9	1.1 h		721 nM	121 nM													
N#CCCO[C@H]1CC[C@H](n2nnc3cnc4[nH]ccc4c32)CC1		5.8 h	1.36		> 3760 nM													
N#CCCN1CCC(n2nnc3cnc4[nH]ccc4c32)CC1	1.8	1.9 h	1.12	3.7 nM	2.1 nM			1.8 µM·h	44 mL/min/kg	4900 nM	28%	17 ×10⁻⁶ cm/s	4.6	138 nM				
COC(=O)N[C@@H]1CC[C@@H](n2nnc3cnc4[nH]ccc4c32)C1 (racemic)	2.8	4.3 h	1.98	33 nM	12 nM								6.8	395 nM				
CC1(n2nnc3cnc4[nH]ccc4c32)CCN(CCC#N)CC1	3.1	4.8 h	1.92	487 nM	156 nM													
N#CCC(=O)N1CCC[C@@H](n2cnc3cnc4[nH]ccc4c32)C1												0.3 ×10⁻⁶ cm/s						4.34
N[C@H]1CC[C@H](n2nnc3cnc4[nH]ccc4c32)CC1		1.1 h	-0.24															
